# From ChEMBL document CHEMBL1138854, “Synthesis and antitumor activity of guanylhydrazones from 6-(2,4-dichloro-5-nitrophenyl)imidazo[2,1-b]thiazoles and 6-pyridylimidazo[2,1-b]thiazoles(1)” (2006)
# “And” between values parts separate entries of the source, which are not always exact repeats. Equal entries are not always repeated.
# Experiment: Antitumor activity against renal cell lines of the NCI60 panel
# Type: functional, Homo sapiens
# Summary of the method: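 Run by NCI in the 60-cell-line panel (details in Supporting Information). Highest concentration 10^-4 M unless noted (one case 10-2.6 M). Values expressed as -log molar concentration giving 50% growth inhibition (pGI50), total cytostasis (pTGI) or 50% cell kill (pLC50); only values >4.00 reported; mean graph midpoint is the calculated panel mean.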
row,SMILES,LC50
1,N=C(N)N/N=C/c1c(-c2cc([N+](=O)[O-])c(Cl)cc2Cl)nc2n1CCS2,5.25 µM
2,Cc1sc2nc(-c3cc([N+](=O)[O-])c(Cl)cc3Cl)c(/C=N/NC(=N)N)n2c1C,36.3 µM and 85.1 µM
3,Cc1cn2c(/C=N/NC(=N)N)c(-c3ccncc3)nc2s1,72.4 µM
4,Cc1csc2nc(-c3cc([N+](=O)[O-])c(Cl)cc3Cl)c(/C=N/N=C(N)N)n12,64.6 µM
5,N=C(N)N/N=C/c1c(-c2ccc(Cl)c([N+](=O)[O-])c2)nc2n1CCS2,28.2 µM and 64.6 µM
6,N=C(N)N/N=C/c1c(-c2cc([N+](=O)[O-])c(Cl)cc2Cl)nc2sccn12,4.47 µM and 24 µM
7,N=C(N)N/N=C/c1c(-c2cc([N+](=O)[O-])c(Cl)cc2Cl)nc2sc(Cl)cn12,97.7 µM
8,CCc1cn2c(/C=N/NC(=N)N)c(-c3cc([N+](=O)[O-])c(Cl)cc3Cl)nc2s1,3.02 µM and 6.46 µM
9,Cc1sc2nc(-c3ccccn3)c(/C=N/NC(=N)N)n2c1C,57.5 µM
10,N=C(N)N/N=C/c1c(-c2cccnc2)nc2sc(Cl)cn12,69.2 µM
11,Cc1cn2c(/C=N/NC(=N)N)c(-c3ccccn3)nc2s1,19.5 µM and 53.7 µM
12,N=C(N)N/N=C/c1c(-c2ccccn2)nc2sc(Cl)cn12,28.8 µM
13,CCCc1cn2c(/C=N/NC(=N)N)c(-c3cc([N+](=O)[O-])c(Cl)cc3Cl)nc2s1,5.37 µM
14,Cc1cn2c(/C=N/NC(=N)N)c(-c3cccnc3)nc2s1,27.5 µM and 61.7 µM
15,N=C(N)N/N=C/c1c(-c2ccncc2)nc2sc(Cl)cn12,15.8 µM and 44.7 µM
